Test results taken from ChEMBL document CHEMBL1123291, “Modified di- and tripeptides of the C-terminal portion of oxytocin and vasopressin as possible cognition activation agents” (1986).
Non-standard residues stand in square brackets, D forms with d. Residues, ends and D or L forms follow the SMILES beside them. ξ: configuration not given here. *: point of attachment. Arg(NO2) = N=C(NCCC[C@H](N)C(=O)O)N[N+](=O)[O-]; ξArg(NO2) = N=C(NCCCC(N)C(=O)O)N[N+](=O)[O-]; Cbz = O=C(OCc1ccccc1)*; Boc = CC(C)(C)OC(=O)*

What was measured:
Format in all cases: functional
Rattus norvegicus [1] = assay: Ability (% reversal in rats) to reverse electroconvulsive shock-induced amnesia in rodents at a dose of 0.010 (mg/kg) administered intramuscularly (im)
Outline: (§1)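 Passive avoidance (step-through, lighted vs darkened compartment). […], ECS (20 mA, 1 s) was given transcorneally via saline-soaked electrodes, and maximal hindlimb extension was required. Drug was given im at selected doses 2 h post-training. One hour later, entry latency to the dark side was recorded, with 60 s counted as retention. At least 75% of ECS controls had to be amnesic. Replicates were mostly not run.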

Rattus norvegicus [2] = assay: Ability (% reversal in rats) to reverse electroconvulsive shock-induced amnesia in rodents at a dose of 0.0010 (mg/kg) (following i.m. administration); outline: as §1
Rattus norvegicus [3] = assay: Ability (% reversal in rats) to reverse electroconvulsive shock-induced amnesia in rodents at a dose of 0.10 (mg/kg) (following intramuscular dosing); outline: as §1
Rattus norvegicus [4] = assay: Compound was tested for its ability (% reversal in rats) to reverse electroconvulsive shock-induced amnesia in rodents at a dose of 0.010 (mg/kg) administered intramuscularly (im).; outline: as §1
Mus musculus [5] = assay: Ability to reverse electroconvulsive shock-induced amnesia in rodents following 1 ug/kg i.m. administration.; outline: as §1
Mus musculus [6] = assay: Ability to reverse electroconvulsive shock-induced amnesia in rodents following 0.1 mg/kg i.m. administration.; conditions: route intramuscular; outline: as §1
Mus musculus [7] = assay: Ability to reverse electroconvulsive shock-induced amnesia in rodents following 0.01 mg/kg i.m. administration.; conditions: route intramuscular; outline: as §1
Rattus norvegicus [8] = assay: Compound was tested for its ability (% reversal in rats) to reverse electroconvulsive shock-induced amnesia in rodents at a dose of 10 (mg/kg) administered intramuscularly (im); outline: as §1
Rattus norvegicus [9] = assay: Compound was tested for its ability (% reversal in rats) to reverse electroconvulsive shock-induced amnesia in rodents at a dose of 100 (mg/kg) administered intramuscularly (im); outline: as §1
Rattus norvegicus [10] = assay: Compound was tested for its ability (% reversal in rats) to reverse electroconvulsive shock-induced amnesia in rodents at a dose of 1 (mg/kg) administered intramuscularly (im); outline: as §1

## CC(C)(C)OC(=O)N1CCCC1CN[C@@H](CCCCNC(=O)OCc1ccccc1)C(=O)NCC(N)=O (stereo partly specified)
Rattus norvegicus [1]
  Reversal: 33%
Rattus norvegicus [2]
  Reversal: 16%
Rattus norvegicus [3]
  Reversal: 16%

## NCCCC[C@H](NC(=O)[C@@H]1CCCN1C(=O)[C@@H]1CSSC[C@H](N)C(=O)N[C@@H](Cc2ccc(O)cc2)C(=O)N[C@@H](Cc2ccccc2)C(=O)N[C@@H](CCC(N)=O)C(=O)N[C@@H](CC(N)=O)C(=O)N1)C(=O)NCC(N)=O
Rattus norvegicus [4]
  Reversal: 20%
Rattus norvegicus [2]
  Reversal: 20%
Rattus norvegicus [3]
  Reversal: 56%
Mus musculus [5]
  Reversal: 58%
Mus musculus [6]
  Reversal: 67%
Mus musculus [7]
  Reversal: 58%

## NCCCC[C@H](NC(=O)[C@@H]1CCCN1C(=O)OCc1ccccc1)C(=O)NCC(N)=O (Cbz-Pro-Lys-Gly-NH2)
Mus musculus [5]
  Reversal: 9%
Mus musculus [6]
  Reversal: 63%
Mus musculus [7]
  Reversal: 100%

## N=C(N)NCCC[C@H](NC(=O)[C@@H]1CCCN1)C(=O)NCC(N)=O (H-Pro-Arg-Gly-NH2)
Mus musculus [5]
  Reversal: 30%
Mus musculus [6]
  Reversal: 30%
Mus musculus [7]
  Reversal: 0%

## NC(=O)CNC(=O)[C@H](CCCCNC(=O)OCc1ccccc1)NCC1CCCN1 (stereo partly specified)
Rattus norvegicus [8]
  Reversal: 16%
Rattus norvegicus [1]
  Reversal: 16%
Rattus norvegicus [9]
  Reversal: 83%
Rattus norvegicus [10]
  Reversal: 16%
Rattus norvegicus [2]
  Reversal: 0%
Rattus norvegicus [3]
  Reversal: 33%

## CC(C)CC(OCC1CCCN1C(=O)OCc1ccccc1)C(=O)NCC(N)=O (stereo unspecified)
Rattus norvegicus [1]
  Reversal: 0%
Rattus norvegicus [2]
  Reversal: 33%
Rattus norvegicus [3]
  Reversal: 0%

## CC(C)CC(COCC(=O)O)NC(=O)C1CCCN1C(=O)OCc1ccccc1 (stereo unspecified)
Rattus norvegicus [1]
  Reversal: 0%
Rattus norvegicus [2]
  Reversal: 29%
Rattus norvegicus [3]
  Reversal: 0%

## CC(C)CC(/C=C/CC(N)=O)NC(=O)C1CCCN1C(=O)OCc1ccccc1 (stereo unspecified)
Rattus norvegicus [1]
  Reversal: 77%
Rattus norvegicus [2]
  Reversal: 33%
Rattus norvegicus [3]
  Reversal: 44%

## CC(C)(C)OC(=O)N1CCC[C@H]1C(=O)N[C@@H](CCC/N=C(\N)N[N+](=O)[O-])C(=O)NCC(N)=O (Boc-Pro-[Arg(NO2)]-Gly-NH2)
Mus musculus [5]
  Reversal: 44%
Mus musculus [6]
  Reversal: 33%
Mus musculus [7]
  Reversal: 20%

## CC(C)(C)OC(=O)N1CCC[C@H]1C(=O)N[C@@H](CCCCNC(=O)OCc1ccccc1)C(=O)NCC(N)=O (Boc-Pro-Lys(Cbz)-Gly-NH2)
Mus musculus [5]
  Reversal: 91%
Mus musculus [6]
  Reversal: 0%
Mus musculus [7]
  Reversal: 63%

## NC(=O)CC[C@@H]1NC(=O)[C@H](Cc2ccccc2)NC(=O)[C@H](Cc2ccc(O)cc2)NC(=O)[C@@H](N)CSSC[C@@H](C(=O)N2CCC[C@H]2C(=O)N[C@@H](CCCN=C(N)N)C(=O)NCC(N)=O)NC(=O)[C@H](CC(N)=O)NC1=O
Rattus norvegicus [1]
  Reversal: 100%
Rattus norvegicus [2]
  Reversal: 0%
Rattus norvegicus [3]
  Reversal: 60%

## Cc1ccc(S(=O)(=O)N2CCCC2CNC(CC(C)C)C(=O)NCC(=O)O)cc1 (stereo unspecified)
Rattus norvegicus [1]
  Reversal: 33%
Rattus norvegicus [2]
  Reversal: 33%
Rattus norvegicus [3]
  Reversal: 0%

## CC(C)(C)OC(=O)NCCCC[C@H](NC(=O)[C@@H]1CCCN1C(=O)OCc1ccccc1)C(=O)NCC(N)=O (Cbz-Pro-Lys(Boc)-Gly-NH2)
Rattus norvegicus [1]
  Reversal: 0%
Rattus norvegicus [2]
  Reversal: 50%
Rattus norvegicus [3]
  Reversal: 0%

## CC(C)(C)OC(=O)N1CCC[C@H]1C(=O)N[C@@H](CCCN=C(N)N)C(=O)NCC(N)=O (Boc-Pro-Arg-Gly-NH2)
Mus musculus [5]
  Reversal: 0%
Mus musculus [6]
  Reversal: 71%
Mus musculus [7]
  Reversal: 43%

## Cc1ccc(S(=O)(=O)N2CCCC2CN[C@@H](CC(C)C)C(=O)NCC(N)=O)cc1 (stereo partly specified)
Rattus norvegicus [8]
  Reversal: 62%
Rattus norvegicus [1]
  Reversal: 0%
Rattus norvegicus [9]
  Reversal: 87%
Rattus norvegicus [10]
  Reversal: 75%
Rattus norvegicus [2]
  Reversal: 0%
Rattus norvegicus [3]
  Reversal: 34%

## CC(C)CC1CN(C[C@H](CC(C)C)NC(=O)[C@@H]2CCC(=O)N2)CC(=O)N1 (stereo partly specified)
Rattus norvegicus [8]
  Reversal: 0%
Rattus norvegicus [9]
  Reversal: 0%
Rattus norvegicus [10]
  Reversal: 0%

## CC(C)(C)OC(=O)NC(CCC/N=C(\N)N[N+](=O)[O-])C(=O)NCC(N)=O (stereo unspecified) (Boc-[ξArg(NO2)]-Gly-NH2)
Mus musculus [5]
  Reversal: 33%
Mus musculus [6]
  Reversal: 73%
Mus musculus [7]
  Reversal: 53%

## COC(=O)CNC(=O)[C@H](CCCCNC(=O)OC(C)(C)C)NC(=O)[C@@H]1CCCN1C(=O)OCc1ccccc1 (Cbz-Pro-Lys(Boc)-Gly-OMe)
Mus musculus [5]
  Reversal: 91%
Mus musculus [6]
  Reversal: 0%
Mus musculus [7]
  Reversal: 54%

## CC(C)CC(CSCC(=O)O)NC(=O)C1CCCN1C(=O)OCc1ccccc1 (stereo unspecified)
Rattus norvegicus [1]
  Reversal: 57%
Rattus norvegicus [2]
  Reversal: 57%
Rattus norvegicus [3]
  Reversal: 14%
Mus musculus [5]
  Reversal: 69%
Mus musculus [6]
  Reversal: 69%
Mus musculus [7]
  Reversal: 77%

## CC(C)C[C@H](NC(=O)[C@@H]1CCCN1C(=O)OCc1ccccc1)C(=O)NCC(N)=O (Cbz-Pro-Leu-Gly-NH2)
Mus musculus [5]
  Reversal: 93%
Mus musculus [6]
  Reversal: 100%
Mus musculus [7]
  Reversal: 47%

## Cc1ccc(C(=O)NC(CSCC(=O)O)CC(C)C)s1 (stereo unspecified)
Rattus norvegicus [1]
  Reversal: 60%
Rattus norvegicus [2]
  Reversal: 60%
Rattus norvegicus [3]
  Reversal: 20%

## NCCCC[C@H](NC(=O)[C@@H]1CCCN1)C(=O)NCC(N)=O (H-Pro-Lys-Gly-NH2)
Rattus norvegicus [1]
  Reversal: 78%
Rattus norvegicus [2]
  Reversal: 78%
Rattus norvegicus [3]
  Reversal: 78%
Mus musculus [5]
  Reversal: 100%
Mus musculus [6]
  Reversal: 39%
Mus musculus [7]
  Reversal: 48%
